In brackets after ≈: the same amount, converted by molar mass.
Experiments:
Enterococcus faecium [1] = test: Antibacterial activity against vancomycin-resistant Enterococcus faecium 243 after overnight incubation
Staphylococcus aureus = test: Antibacterial activity against Staphylococcus aureus 6538P after overnight incubation; type: functional
How it was run: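 Strains were grown in Luria Broth. Overnight stationary-phase cultures were diluted 1:1000 into fresh medium with twofold compound dilutions, highest typically 128 µg/ml, in 96-well plates. Incubated overnight at 37 °C. MIC recorded as the […].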

Enterococcus faecium [2] = test: Antibacterial activity against vancomycin-resistant Enterococcus faecium 820 after overnight incubation
Enterococcus faecium [3] = test: Antibacterial activity against vancomycin-resistant Enterococcus faecium 449 after overnight incubation
Enterococcus faecium [4] = test: Antibacterial activity against vancomycin-resistant Enterococcus faecium 987 after overnight incubation
[5] = system: Staphylococcus epidermidis; test: Antibacterial activity against Staphylococcus epidermidis ATCC 700562 after overnight incubation; type: functional
[6] = Enterococcus faecium, 243, read-out: MIC
[7] = Staphylococcus aureus, 6538P, read-out: MIC
[8] = Enterococcus faecium, 820, read-out: MIC
[9] = Enterococcus faecium, 449, read-out: MIC
[10] = Enterococcus faecium, 987, read-out: MIC

SMILES	MIC (Enterococcus faecium [1]; [6]) [µg/mL]	MIC (Staphylococcus aureus; [7]) [µg/mL]	MIC (Enterococcus faecium [2]; [8]) [µg/mL]	MIC (Enterococcus faecium [3]; [9]) [µg/mL]	MIC (Enterococcus faecium [4]; [10]) [µg/mL]	MIC (Enterococcus faecium [1]) [µg/mL]	MIC (Staphylococcus aureus) [µg/mL]	MIC (Enterococcus faecium [2]) [µg/mL]	MIC (Enterococcus faecium [3]) [µg/mL]	MIC (Enterococcus faecium [4]) [µg/mL]	MIC [5] [µg/mL]
C=CCOc1ccc2ccccc2c1-c1c(OCC(=O)N[C@H](CCCNC(=N)N)C(=O)N[C@H](CCCNC(=N)N)C(=O)N[C@@H](CC=C)C(=O)OCc2ccccc2)ccc2ccccc12.Cl.Cl	> 125	31.3	125	125	> 125						
CC(C)CCOc1ccc2ccccc2c1-c1c(OCC(=O)N[C@H](CCCCN)C(=O)N[C@H](CCCNC(=N)N)C(=O)N[C@H](CC(C)C)C(=O)OCc2ccccc2)ccc2ccccc12.Cl.Cl	31.3	3.9	15.6	15.6	31.3						
C=CCOc1ccc2ccccc2c1-c1c(OCC(=O)N[C@H](CCCCN)C(=O)N[C@H](CCCNC(=N)N)C(=O)N[C@@H](Cc2ccccc2)C(=O)OC)ccc2ccccc12.Cl.Cl (stereo in doubt; 81)	125	3.9	125	125	125						
C=CCOc1ccc2ccccc2c1-c1c(OCC(=O)N[C@H](CCCCN)C(=O)N[C@H](CCCNC(=N)N)C(=O)N[C@@H](CC(C)C)C(=O)OCc2ccccc2)ccc2ccccc12.Cl.Cl	31.3	1.95	31.3	31.3	31.3						
C=CCOc1ccc2ccccc2c1-c1c(OCC(=O)N[C@H](CCCCN)C(=O)N[C@H](CCCNC(=N)N)C(=O)N[C@H](CC=C)C(=O)OCc2ccccc2)ccc2ccccc12.Cl.Cl	125	15.6	62.5	104	125						
C=CCOc1ccc2ccccc2c1-c1c(OCC(=O)N[C@H](CC(C)C)C(=O)N[C@H](CCCNC(=N)N)C(=O)N[C@@H](CC=C)C(=O)OCc2ccccc2)ccc2ccccc12.Cl	62.5	3.9	31.3	31.3	62.5						
C=CCOc1ccc2ccccc2c1-c1c(OCC(=O)N[C@H](CCCCN)C(=O)N[C@H](CCCNC(=N)N)C(=O)N[C@@H](Cc2ccccc2)C(=O)OC)ccc2ccccc12.Cl.Cl (stereo in doubt; 82)						125	7.8	125	125	125	
C=CCOc1ccc2ccccc2c1-c1c(OCCCC(=O)N[C@H](CCCNC(=N)N)C(=O)OCc2ccccc2)ccc2ccccc12.Cl	62.5	3.9	62.5	62.5	125						
C=CCOc1ccc2ccccc2c1-c1c(OCC(=O)NCC(=O)N[C@H](CCCNC(=N)N)C(=O)N[C@@H](CC=C)C(=O)OCc2ccccc2)ccc2ccccc12.Cl	> 125	15.6	125	125	> 125						
C=CCOc1ccc2ccccc2c1-c1c(OCC(=O)N[C@H](CCCCN)C(=O)N[C@H](CCCNC(=N)N)C(=O)N[C@@H](CC=C)C(=O)OCc2ccccc2)ccc2ccccc12.Cl.Cl	31.3	1.95	31.3	31.3	31.3						
CC(C)CCOc1ccc2ccccc2c1-c1c(OCC(=O)N[C@H](CCCCN)C(=O)N[C@H](CCCCN)C(=O)N[C@@H](CC(C)C)C(=O)OCc2ccccc2)ccc2ccccc12.Cl.Cl	62.5	1.95	26.1	31.3	62.5						1.95
CC(C)CCOc1ccc2ccccc2c1-c1c(OCC(=O)N[C@H](CCCCN)C(=O)N[C@H](CCNC(=N)N)C(=O)N[C@@H](CC(C)C)C(=O)OCc2ccccc2)ccc2ccccc12.Cl.Cl	52.1	2.6	27.8	31.3	52.1						
C=CC[C@H](NC(=O)[C@@H](CCCNC(=N)N)NC(=O)[C@@H](CCCCN)NC(=O)COc1ccc2ccccc2c1-c1c(OCCC(C)C)ccc2ccccc12)C(=O)OCc1ccccc1.Cl.Cl	31.3	3.9	15.6	15.6	31.3						
C=CCOc1ccc2ccccc2c1-c1c(OCC(=O)N[C@H](Cc2ccccc2)C(=O)N[C@H](CCCNC(=N)N)C(=O)N[C@@H](CC=C)C(=O)OCc2ccccc2)ccc2ccccc12.Cl	> 125	26.1	31.3	62.5	> 125						
C=CCOc1ccc2ccccc2c1-c1c(OCC(=O)N[C@H](CCCCN)C(=O)N[C@H](CCCNC(=N)N)C(=O)NCC(=O)OCc2ccccc2)ccc2ccccc12.Cl.Cl	125	3.9	125	62.5	125						
C=CCOc1ccc2ccccc2c1-c1c(OCC(=O)N[C@H](CC=C)C(=O)N[C@H](CCCNC(=N)N)C(=O)N[C@@H](CC=C)C(=O)OCc2ccccc2)ccc2ccccc12.Cl	125	15.6	62.5	125	125						
C=CCOc1ccc2ccccc2c1-c1c(OCC(=O)N[C@H](CC(C)C)C(=O)N[C@H](CCCNC(=N)N)C(=O)N[C@@H](C)C(=O)OCc2ccccc2)ccc2ccccc12.Cl	62.5	5.2	62.5	62.5	62.5						
C=CCOc1ccc2ccccc2c1-c1c(OCC(=O)NCC(=O)NCC(=O)N[C@@H](CC=C)C(=O)OCc2ccccc2)ccc2ccccc12	62.5 (≈ 91.1 µM)	3.9 (≈ 5.69 µM)	15.6 (≈ 22.7 µM)	31.3 (≈ 45.6 µM)	31.3 (≈ 45.6 µM)						3.9 (≈ 5.69 µM)
C=CCOc1ccc2ccccc2c1-c1c(OCC(=O)N[C@H](CCCCN)C(=O)N[C@H](CCCCN)C(=O)N[C@@H](CC=C)C(=O)OCc2ccccc2)ccc2ccccc12.Cl.Cl	125	3.9	62.5	62.5	125						
C=CCOc1ccc2ccccc2c1-c1c(OCC(=O)N[C@H](CCCNC(=N)N)C(=O)OCc2ccccc2)ccc2ccccc12.Cl	62.5	3.3	62.5	62.5	62.5						
C=CCOc1ccc2ccccc2c1-c1c(OCC(=O)N[C@H](CCCCN)C(=O)N[C@H](CCCNC(=N)N)C(=O)N[C@@H](CC=C)C(=O)OCc2cccc3ccccc23)ccc2ccccc12.Cl.Cl	> 125	15.6	125	125	> 125						
C=CCOc1ccc2ccccc2c1-c1c(OCC(=O)N[C@H](C)C(=O)N[C@H](CCCNC(=N)N)C(=O)N[C@@H](CC=C)C(=O)OCc2ccccc2)ccc2ccccc12.Cl	62.5	5.2	62.5	62.5	62.5						
CC(C)CCOc1ccc2ccccc2c1-c1c(OCC(=O)N[C@H](CCCCN)C(=O)N[C@H](CCCN)C(=O)N[C@@H](CC(C)C)C(=O)OCc2ccccc2)ccc2ccccc12.Cl.Cl	62.5	1.95	15.6	31.3	62.5						
C=CCOc1ccc2ccccc2c1-c1c(OCC(=O)N[C@H](CCCC)C(=O)N[C@H](CCCNC(=N)N)C(=O)N[C@@H](CC=C)C(=O)OCc2ccccc2)ccc2ccccc12.Cl	125	52.1	62.5	83	125						
C=CCOc1ccc2ccccc2c1-c1c(OCC(=O)N[C@H](CCCCN)C(=O)N[C@H](CCCNC(=N)N)C(=O)N[C@@H](C)C(=O)OCc2ccccc2)ccc2ccccc12.Cl.Cl	125	7.8	125	125	125						
CC(C)CCOc1ccc2ccccc2c1-c1c(OCC(=O)N[C@H](CCCCN)C(=O)N[C@H](CCN)C(=O)N[C@@H](CC(C)C)C(=O)OCc2ccccc2)ccc2ccccc12.Cl.Cl	31.3	1.95	15.6	15.6	31.3						
